In PubChem BioAssay AID493097 (Broad Institute, 2011) one finds activity change, negative = inhibition and AC50 data, which are given here for twelve molecules.

Activity calls are given as the source filed them.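 How the source made its calls: active means falling signal with a fitted half-maximal concentration at most ten times the top valid dose; inconclusive means flat fit with 30 to 70 percent inhibition, or a poor fit; inactive means the rest.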

Usually AC50 stands for the concentration giving half of the maximal activity seen.

Test system in the first assay: not listed separately
In words: inhibition of V. harveyi QS light output, dose response, counter-screen for LuxS inhibitor project, strain BB721, dry powder, set 4 (AID 493097). The conditions noted are these: Vibrio harveyi BB721 constitutive QS, luminescence, 9 h; at 16 µM (top of the series). An outline of the steps: (§1)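 Incubation: 9 h exposure, 30 °C / System: V. harveyi BB721, constitutive-on quorum sensing / Amount: bacteria seeded at starting optical density OD600 0.0005 / Medium: AB (autoinducer bioassay) growth medium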
With `Cc1ccccc1NS(=O)(=O)c1cn(C)cn1`, the activity change, negative = inhibition is 5.69% (inactive).

Regarding `Cn1cnc(S(=O)(=O)Nc2ccccc2F)c1`, the activity change, negative = inhibition was 6.38% (inactive).

As for `CCc1ccc(-c2ccc(C(=O)O)n2C)cc1`, the activity change, negative = inhibition is -7.36% (inactive).

As for `CN(C)C(=O)c1ccccc1NS(=O)(=O)c1cn(C)cn1`, the activity change, negative = inhibition is 8.65% (inactive).

`CC(=O)Nc1ccccc1NS(=O)(=O)c1cn(C)cn1`: the activity change, negative = inhibition is 6.64% (inactive).

In the case of `COc1ccccc1NS(=O)(=O)c1cn(C)cn1`, the activity change, negative = inhibition was -0.736% (inactive).

As to `Cn1cnc(S(=O)(=O)Nc2ccccc2Cl)c1`, the activity change, negative = inhibition is 12.3% (inactive).

A further assay has as its system Vibrio harveyi BB721 constitutive QS, luminescence, 9 h. The description is as above.
Settings: not given
The essentials: as §1
`C=Cn1c(C(=O)O)ccc1-c1ccc(CC)cc1`: the AC50 is 13.1 µM.

As for `O=S(=O)(Nc1ccccn1)c1ccc(Oc2ccccc2)cc1`, the AC50 was 15.5 µM.

As for `Cn1cnc(S(=O)(=O)Nc2ccc(OC(F)(F)F)cc2)c1`, the AC50 is 14.1 µM.

Regarding `O=C1C=C/C(=C/Br)O1`, the AC50 was 3.92 µM.

With `O=S(=O)(Nc1cccnc1)c1ccc(Oc2ccccc2)cc1`, the AC50 is 0.775 µM.
